# Results published in BindingDB's records for doi:10.1021/acs.jmedchem.9b01313 (Anhui Medical University, 2019).
# Target: Hypoxia-inducible factor 1-alpha (Homo sapiens, UniProt Q16665)
# Test: Inhibition of HIF1alpha transcriptional activity in hypoxia-induced human HCCLM3 cells co-transfected with luciferase reporter plasmid containing five copies of HREs and pRL-SV40 plasmid encoding Renilla luciferase incubated with compound under normoxia for 1 hr followed by hypoxia induction and measured after 24 hrs by HRE-dependent dual luciferase reporter gene assay
# Method in brief: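 LM3 cells co-transfected with firefly luciferase reporter carrying five HRE copies plus pRL-SV40 Renilla plasmid; after transfection treated and kept under hypoxia; firefly luminescence normalized to Renilla. Single-point inhibition rate at 10 μM; IC50 for selected compounds.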
# Chain of Hypoxia-inducible factor 1-alpha (Q16665 whole entry): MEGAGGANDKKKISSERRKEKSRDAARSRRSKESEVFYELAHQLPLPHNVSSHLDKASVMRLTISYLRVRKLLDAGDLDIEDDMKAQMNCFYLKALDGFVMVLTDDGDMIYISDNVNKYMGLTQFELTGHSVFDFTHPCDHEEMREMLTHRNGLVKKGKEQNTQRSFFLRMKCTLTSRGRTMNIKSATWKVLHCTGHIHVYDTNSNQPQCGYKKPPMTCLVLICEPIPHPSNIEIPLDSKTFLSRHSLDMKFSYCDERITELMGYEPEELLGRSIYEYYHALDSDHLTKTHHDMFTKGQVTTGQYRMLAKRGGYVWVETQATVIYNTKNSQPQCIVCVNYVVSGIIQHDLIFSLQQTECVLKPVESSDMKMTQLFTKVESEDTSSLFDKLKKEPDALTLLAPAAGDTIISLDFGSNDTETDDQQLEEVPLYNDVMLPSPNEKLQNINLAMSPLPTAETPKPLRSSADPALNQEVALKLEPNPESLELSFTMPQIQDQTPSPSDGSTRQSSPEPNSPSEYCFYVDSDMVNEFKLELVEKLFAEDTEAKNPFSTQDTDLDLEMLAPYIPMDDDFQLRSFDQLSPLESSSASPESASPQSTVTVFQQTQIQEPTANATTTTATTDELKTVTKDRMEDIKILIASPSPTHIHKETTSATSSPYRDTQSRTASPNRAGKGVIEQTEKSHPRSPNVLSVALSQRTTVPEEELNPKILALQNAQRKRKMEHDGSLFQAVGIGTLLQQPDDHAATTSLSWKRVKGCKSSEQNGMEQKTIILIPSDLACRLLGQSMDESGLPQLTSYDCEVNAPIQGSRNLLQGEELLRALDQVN
row,Structure (SMILES),IC50
1,COC(=O)c1ccc(O)c(NC(=O)COc2ccc(C34CC5CC(CC(C5)C3)C4)cc2)c1,3.08 µM
2,O=C(NCCc1ccccc1F)c1ccc(-c2cccs2)cn1,2.48 µM
3,O=C(NCCc1ccccc1Cl)c1ccc(-c2ccccc2)cc1,2.87 µM
4,O=C(NCCc1ccncc1)c1ccc(-c2ccccc2)cn1,13.8 µM
5,O=C(NCCc1ccccc1F)c1ccc(-c2ccccc2)cn1,0.93 µM
6,Nc1ccc(CCNC(=O)c2ccc(-c3ccccc3)cn2)cc1,11.6 µM
7,O=C(NCCc1ccccc1F)c1ccc(-c2ccccc2F)cn1,2.16 µM
8,N#Cc1ccccc1-c1ccc(C(=O)NCCc2ccccc2F)nc1,8.53 µM
9,Cc1nc(C(=O)NCCc2ccccc2)cs1,55.7 µM
10,O=C(NCCc1ccccc1)c1ccc(-c2ccccc2)cn1,4.56 µM
11,O=C(NCCc1ccccc1F)c1ccc(-c2ccsc2)cn1,1.41 µM
12,O=C(NCCc1ccccc1F)c1ccc(-c2ccoc2)cn1,4.24 µM

# Results, then the compound that gave them:
row,IC50,Structure (SMILES)
1,10 µM,O=C(NCCc1ccncc1)c1nccc(-c2ccccc2)n1
2,0.32 µM,COc1ccccc1-c1ccc(C(=O)NCCc2ccccc2F)nc1
3,7.32 µM,O=C(NCCc1ccncc1)c1nnc(-c2ccccc2)o1
4,9.84 µM,O=C(NCCc1ccccc1Cl)c1ccc(-c2ccccc2)cn1
5,9.84 µM,O=C(NCCc1cccc(Cl)c1)c1ccc(-c2ccccc2)cn1
